ChEMBL document CHEMBL1687941 (J Med Chem, 2011)

Experiments:
[1] = test system: Plasmodium falciparum; test: Antimalarial activity against Plasmodium falciparum 3D7 infected-erythrocytes after 72 hrs by SYBR green fluorescence method; assay type: functional, organism-based; conditions: 3D7, 72 h
In short: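 P. falciparum 3D7 grown in erythrocytes at 4% hematocrit in RPMI 1640 with 20 mM HEPES, 32 mM NaHCO3, 10% Albumax II. Serial dilutions added to phenol red-free culture at 0.5% starting parasitemia, in triplicate, for 72 h at 37 °C. Lysis buffer with saponin, Triton X and SYBR Green I then added for 1 h at room temperature. Fluorescence read as parasite growth, and IC50 derived.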

[2] = target: T1, Aminopeptidase N (Plasmodium falciparum FcB1/Columbia, UniProt O96935); test: Inhibition of Plasmodium falciparum recombinant M1-aminopeptidase expressed in Escherichia coli after 40 mins uisng fluorogenic substrate L-Leucyl-7-amido-40-methylcoumarin by fluorescence spectrophotometry
T1 sequence (O96935 whole entry): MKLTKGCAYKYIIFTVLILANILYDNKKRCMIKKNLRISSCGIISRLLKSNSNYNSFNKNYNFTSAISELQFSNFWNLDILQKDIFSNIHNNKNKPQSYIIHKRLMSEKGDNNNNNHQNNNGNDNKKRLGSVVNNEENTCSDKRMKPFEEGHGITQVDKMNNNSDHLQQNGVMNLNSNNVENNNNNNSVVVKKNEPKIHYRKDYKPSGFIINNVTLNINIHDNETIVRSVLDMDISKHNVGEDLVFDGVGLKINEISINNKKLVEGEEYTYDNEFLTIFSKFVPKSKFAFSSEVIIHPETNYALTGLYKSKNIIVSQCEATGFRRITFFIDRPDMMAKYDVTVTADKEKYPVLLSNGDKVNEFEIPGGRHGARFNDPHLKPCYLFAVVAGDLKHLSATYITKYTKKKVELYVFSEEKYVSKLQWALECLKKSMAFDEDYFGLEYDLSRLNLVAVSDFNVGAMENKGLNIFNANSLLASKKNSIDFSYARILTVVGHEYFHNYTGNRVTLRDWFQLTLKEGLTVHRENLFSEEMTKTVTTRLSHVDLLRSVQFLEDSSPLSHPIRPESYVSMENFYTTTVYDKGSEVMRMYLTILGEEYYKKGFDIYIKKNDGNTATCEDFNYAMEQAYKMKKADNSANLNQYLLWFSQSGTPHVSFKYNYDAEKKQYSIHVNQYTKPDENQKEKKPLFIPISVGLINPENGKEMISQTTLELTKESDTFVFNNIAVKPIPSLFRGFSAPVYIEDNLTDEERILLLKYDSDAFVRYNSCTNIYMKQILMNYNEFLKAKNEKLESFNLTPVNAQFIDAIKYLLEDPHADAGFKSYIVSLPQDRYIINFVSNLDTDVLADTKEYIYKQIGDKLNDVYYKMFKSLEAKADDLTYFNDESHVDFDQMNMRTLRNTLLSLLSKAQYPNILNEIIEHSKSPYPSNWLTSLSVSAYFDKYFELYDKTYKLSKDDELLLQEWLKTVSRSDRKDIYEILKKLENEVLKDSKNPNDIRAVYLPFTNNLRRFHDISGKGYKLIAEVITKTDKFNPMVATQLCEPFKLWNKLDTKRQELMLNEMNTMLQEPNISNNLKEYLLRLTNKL
In short: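 Recombinant PfA-M1 expressed in E. coli, 0.9 nM, in 50 mM HEPES pH 7.5, 100 mM NaCl, 0.1% Triton X-100. Ki by Dixon plots (1/rate vs [I]) and secondary plots vs 1/[S]. Competitive mode checked with a/v vs i plots.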

| SMILES | IC50 [1] [µM] | Ki [2] | Ki ([2]; read-out: Ki) [µM] |
| --- | --- | --- | --- |
| CC(C)C[C@H](NC(=O)[C@@H](O)[C@H](N)CC(C)C)C(=O)O | > 50 | Not Active | – |
| CC(C)C[C@H](NC(=O)[C@@H](O)[C@H](N)Cc1ccc2ccccc2c1)C(=O)O | > 50 | – | 3 |
| CC(C)C[C@H](NC(=O)[C@@H](O)[C@H](N)Cc1ccccc1)C(=O)O [UBENIMEX] | 3.2 | – | – |
| CC(C)C[C@H](NC(=O)[C@@H](O)[C@H](N)C(c1ccccc1)c1ccccc1)C(=O)O | > 50 | Not Active | – |
| CC(C)C[C@H](NC(=O)[C@@H](O)[C@H](N)Cc1ccc(OCc2ccccc2)cc1)C(=O)O | 29 | – | – |
| COc1ccc(C[C@@H](N)[C@H](O)C(=O)N[C@@H](CC(C)C)C(=O)O)cc1 | 6.4 | – | – |
| CC(C)C[C@H](NC(=O)[C@@H](O)[C@H](N)Cc1ccc(-c2ccccc2)cc1)C(=O)O | > 50 | Not Active | – |
| CCCC[C@H](NC(=O)[C@@H](O)[C@H](N)Cc1ccccc1)C(=O)O | – | – | 0.9 |
| CCCC[C@@H](N)[C@H](O)C(=O)N[C@@H](CC(C)C)C(=O)O | > 50 | – | 5.3 |
| N[C@H](Cc1ccccc1)[C@H](O)C(=O)N[C@@H](CCCCNC(=O)OCc1ccccc1)C(=O)O | – | – | 1.45 |
